Reference: publication PMC3556274 (Bioconjugate chemistry, 2012)
Non-standard residues stand in square brackets, D forms with d. Residues, ends and D or L forms follow the SMILES beside them. *: point of attachment. DTPA = O=C(O)CN(CCN(CC(=O)O)CC(=O)O)CCN(CC(=O)O)CC(=O)*; Orn = NCCC[C@H](N)C(=O)O; 2Furoyl = O=C(c1ccco1)*

Experiments:
[1] = molecular target: T1, PAR2 (Homo sapiens, UniProt P55085); type: binding; conditions: 16HBE14o- cells, against 300 nM 2-f-LIGRLO-dtpa
T1 sequence (P55085 26-397): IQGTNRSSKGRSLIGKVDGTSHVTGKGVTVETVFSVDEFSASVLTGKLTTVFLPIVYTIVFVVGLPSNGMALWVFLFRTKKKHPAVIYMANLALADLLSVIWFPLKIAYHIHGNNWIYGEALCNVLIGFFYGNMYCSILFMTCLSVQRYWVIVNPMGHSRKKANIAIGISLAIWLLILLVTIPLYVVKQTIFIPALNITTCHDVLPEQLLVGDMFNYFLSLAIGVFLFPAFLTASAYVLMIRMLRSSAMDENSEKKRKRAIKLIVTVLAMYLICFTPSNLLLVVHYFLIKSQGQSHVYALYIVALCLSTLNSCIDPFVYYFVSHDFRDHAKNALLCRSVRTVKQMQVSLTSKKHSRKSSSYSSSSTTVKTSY
Method in brief: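 Live 16HBE14o- cells grown to confluence (37°C, 5% CO2) on BSA/collagen I/fibronectin-coated 96-well plates. Cells were blocked 75 min in 2% BSA in HEPES-buffered HBSS pH 7.4, then given 45 min at 25°C with 300 nM Eu-DTPA-labelled PAR2 agonist plus competitor at 1 nM–600 µM. Three EDTA/Tween/BSA washes followed, then DELFIA enhancement for 40–45 min. Eu TRF read at ex 340/em 615 nm with 400 µs delay. Apparent IC50 from n ≥ 3 per concentration in ≥2 independent plates.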

[2] = molecular target: T1, PAR2; assay: xCELLigence Real Time Cell Analyzer; type: cell-based; conditions: 16HBE14o- cells
[3] = molecular target: T1, PAR2; assay: MAPK signaling, immunoblot of pERK/tERK; type: cell-based; conditions: 16HBE14o- cells, 5 min exposure, concentration response 1-10 µM
Method in brief: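 16HBE14o- cells exposed 5 min to test compound at 1–10 µM. ERK1/2 phosphorylation measured by immunoblot as pERK relative to total ERK. Values were compared with matching HBSS control.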

[4] = molecular target: T1, PAR2; assay: Ca2+ signaling by digital imaging microscopy in 16HBE14o- cells; type: cell-based; conditions: 5 µM
Method in brief: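 Human bronchial epithelial 16HBE14o- cells (high PAR2 expression) imaged by digital microscopy for [Ca2+]i changes in individual cells over a 3 min run after agonist addition. Concentration response 0.5–25 µM. Read-out: time course of [Ca2+]i rise and percentage of cells in the field responding within 3 min. Each concentration had 3–9 experiments.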

[5] = system: control vector-transfected (kNRK) rat kidney cells; assay: Ca2+ signaling in control vector-transfected kNRK cells; type: cell-based
Method in brief: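 Kirsten virus-transformed normal rat kidney cells (low PAR2 expression) transfected with control vector were run alongside PAR2-transfected kNRK cells. [Ca2+]i was imaged by digital microscopy as for the bronchial epithelial cells, scoring the percentage of cells responding within the 3 min run. Comparison was to matched control, n ≥ 4.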

Molecule: 3-indoleacetyl-LIGRL-NH2 [3-ia-LIGRL]
- competition for PAR2 binding (in words) [1]: displayed limited binding

Molecule: CC[C@H](C)[C@H](NC(=O)[C@H](CC(C)C)NC(=O)c1ccco1)C(=O)NCC(=O)N[C@@H](CCCNC(=N)N)C(=O)N[C@@H](CC(C)C)C(=O)N[C@@H](CCCNC(=O)CN(CCN(CCN(CC(=O)O)CC(=O)O)CC(=O)O)CC(=O)O)C(N)=O [2-f-LIGRLO-dtpa, 2-furoyl-LIGRLO-(diethylenetriaminepentaacetic acid)-NH2] (2Furoyl-LIGRL[Orn](DTPA)-NH2)
- concentration that stimulated a maximum Cell Index ([2]; RTCA): 2.5 µM
- agonist properties in the RTCA physiological response assay ([2]; acute (10 min) and long-term (4 h) time points): full agonist properties
- concentration inducing a significant increase in pERK/tERK compared with control [3]: 2.5 µM
- concentration of peak (maximum) pERK/tERK activation [3]: 10 µM
- time to initial increase in [Ca2+]i [4]: ≤ 30 s
- percentage of cells with Ca2+ signaling ([5]; 2.5 µM): 0.42% ± 0.42
- percentage of cells with Ca2+ signaling ([5]; 5 µM): 2.98% ± 0.09
